In the library only some 4.2% were active in any assay of this set; here they are far more common.
UPR CHOP act = apoptotic UPR (CHOP) activation; CHO-CHOP luciferase reporter, luminescence; percent of tunicamycin response over DMSO baseline; activation, % at 10 µM; hit rate 0.34% among 330,000; AID 449763;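 active means at 10 µM dose, activation of 40% or more, normalized to positive control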
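System: CHO CHOP reporter cells. Amount: 500 cells per well. Buffer or medium: F12 medium, 10% FBS. Compound dosing: one dose, 10 µM in 0.5% DMSO. Incubation: 6 h compound exposure at 37 °C after overnight seeding. Technique: Steady-Glo luciferase luminescence. Benchmarks: tunicamycin and DMSO controls.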
ANO1 activ = activates or potentiates the mouse TMEM16A chloride channel. B-score at 10 µM. HEK293 TMEM16A/YFP-H148Q/I152L, iodide quench fluorescence; hits give low values. Q8BHY3. hit rate 0.3% among 340,000;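 active means fluorescence-ratio B-score plate-corrected deviation score at least 3 library SD below zero, with starting fluorescence score within 5 deviations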;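 further: channel opened by trigger with iodide after compound preincubation; score built on the fluorescence ratio of max minus min over baseline; more negative score means more quench and so TMEM16A activation or potentiation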
Target sequence (Q8BHY3 whole entry, looked up): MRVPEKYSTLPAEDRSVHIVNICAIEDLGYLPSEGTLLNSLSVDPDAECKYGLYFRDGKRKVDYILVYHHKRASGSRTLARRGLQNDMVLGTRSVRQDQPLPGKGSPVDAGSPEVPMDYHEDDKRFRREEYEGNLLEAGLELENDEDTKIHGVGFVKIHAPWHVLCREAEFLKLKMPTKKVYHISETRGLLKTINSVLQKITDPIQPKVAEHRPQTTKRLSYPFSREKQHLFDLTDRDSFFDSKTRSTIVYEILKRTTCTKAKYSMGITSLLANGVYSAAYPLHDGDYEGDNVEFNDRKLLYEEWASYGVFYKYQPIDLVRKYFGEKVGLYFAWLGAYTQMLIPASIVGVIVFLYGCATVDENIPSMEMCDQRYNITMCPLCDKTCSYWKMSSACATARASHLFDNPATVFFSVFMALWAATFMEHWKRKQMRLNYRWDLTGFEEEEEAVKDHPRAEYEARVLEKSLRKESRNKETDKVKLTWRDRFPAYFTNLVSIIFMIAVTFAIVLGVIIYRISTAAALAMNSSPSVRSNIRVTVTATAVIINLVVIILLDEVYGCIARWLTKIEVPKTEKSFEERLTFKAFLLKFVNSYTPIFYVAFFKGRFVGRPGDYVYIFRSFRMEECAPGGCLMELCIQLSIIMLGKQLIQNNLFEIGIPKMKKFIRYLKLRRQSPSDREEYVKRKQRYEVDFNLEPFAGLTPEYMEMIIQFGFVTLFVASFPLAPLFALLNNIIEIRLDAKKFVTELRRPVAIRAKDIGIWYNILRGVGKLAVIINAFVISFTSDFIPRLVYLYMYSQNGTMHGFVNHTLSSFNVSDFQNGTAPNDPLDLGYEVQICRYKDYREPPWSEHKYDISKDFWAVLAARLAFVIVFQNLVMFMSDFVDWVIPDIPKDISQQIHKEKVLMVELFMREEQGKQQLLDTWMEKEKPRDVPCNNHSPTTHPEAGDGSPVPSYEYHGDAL
CHOP inhibitor = CHOP inhibition in unfolded protein response. hit rate 3.8% among 220,000. AID 2732. CHO-K1 CHOP-promoter luciferase, tunicamycin-induced, 15-18 h. inhibition, % at 10 µM;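 active means compounds that reduced the stress-induced luciferase reporter signal by more than about 70% of percent inhibition, limit read from the data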
ANO1 block = inhibitors of mouse TMEM16A calcium-activated chloride channel; Q8BHY3; HEK293 TMEM16A/YFP iodide influx fluorescence, ionomycin; normalized B-score (activity score, 25-100; higher = stronger inhibition) at 10 µM; hit rate 1.2% among 310,000;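 active means ratio plate-corrected score three or more library SD toward inhibition, starting fluorescence score within five deviations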;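 further: score derived from kinetic fluorescence span divided by baseline fluorescence per well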
Lipid droplet = modulators of hepatic lipid droplet formation | AML12 mouse hepatocytes, oleate lipid droplets, BODIPY imaging | hit rate 0.4% among 240,000 | inhibition, % at 6.5 µM | AID 1656;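 active means lipid droplet intensity inhibited by at least 50%, with more than 500 cells counted; inconclusive means wells with under 300 cells, treated as cytotoxic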
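Test system: AML12 hepatocytes (mouse); reagent: oleate loading, 100 µM; dosing: one dose, 6.5 µM compound; incubation: overnight exposure; signal: fluorescence imaging, 20x objective, two fields per well; read-out basis: % inhibition of corrected integrated BODIPY droplet signal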
UPR XBP1 act = activators of adaptive arm of unfolded protein response (XBP1). CHO-XBP1 luciferase reporter, IRE1-XBP1 UPR activation, luminescence; percent of tunicamycin response, DMSO as zero. activation, % at 20 µM. hit rate 0.33% among 330,000;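 active means versus positive control, 20 µM dose yields 30% or more activation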
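Assay system: IRE1-XBP1 luciferase reporter CHO line. Input: 1000 cells/well. Buffer or medium: F12 with 10% serum. Doses: 20 µM, 1% DMSO. Times: overnight seeding at 37 °C, 6 h compound treatment at 37 °C. Technique: Steady-Glo luciferase glow luminescence, 10 min after reagent addition.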
CHOP inh conf = confirmation of CHOP induction inhibitors; shares compounds with CHOP inhibitor; inhibition, % at 10 µM; AID 504437; CHO-CHOP promoter luciferase reporter, tunicamycin-induced, luminescence; hit rate 45% among 2,100;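 active means mean of three repeat readings of reporter signal inhibition above a set limit, cut at about 70% in these data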
Hits are given with their value; 0 = inactive; ? = inconclusive; - = no result shown.

SMILES	UPR CHOP act	ANO1 activ	CHOP inhibitor	ANO1 block	Lipid droplet	UPR XBP1 act	CHOP inh conf
Cc1ccc(-c2nnn(CC(=O)N(Cc3cccs3)C(C(=O)NC3CCCC3)c3ccco3)n2)o1 (stereo not given)	0	0	0	0	-	0	-
COc1ccc(NCc2ccc(OC)c(Cn3ccnc3)c2)c(OC)c1	0	0	-	0	-	0	-
COCC(=O)N1CCC(Oc2ccc(C(=O)NC(C)c3csc(C)n3)cc2)CC1 (stereo not given)	0	0	-	0	0	0	-
Cc1ccc(-c2csc(NC(=O)CSc3nnc4c(n3)[nH]c3ccccc34)n2)cc1	-	0	101.1	0	-	-	0
OC(CNCC(c1ccc(Cl)cc1Cl)c1c[nH]c2ccccc12)c1ccccc1 (stereo not given)	0	0	107	0	0	0	125
COC(=O)c1[nH]c2ccc(C)cc2c1NC(=O)Nc1ccc(OC)cc1	0	0	101.0	0	0	0	0
CCOC(=O)c1nnc(-c2cccs2)nc1Oc1ccccc1C(=O)OC	0	0	0	0	0	0	-
O=C(CSC1=NC2(CCCCC2)N=C1c1ccccc1)Nc1ccc2c(c1)OCCO2	0	0	0	0	0	0	-
COc1ccc(NC(=O)Nc2cccc(Cl)c2Cl)c(OC)n1	0	0	0	0	0	0	-
CNc1cc(C)nc(-n2nc(C)cc2C)n1	0	0	0	0	-	0	-
O=C1C=CC(O)(c2cc(=O)c3c(O)cc(O)cc3o2)C=C1	0	0	108	0	0	0	122
O=C(CCCCCNc1nc(=S)[nH]c2ccccc12)NCCC1=CCCCC1	0	0	100.8	0	0	0	0
O=C(CN1CCN(c2ccccc2O)CC1)NCCCc1ccccc1	0	0	0	0	0	0	-
Cc1nnc(NC(=O)CSc2nnc(Cc3cccn3C)n2CCc2ccccc2)s1	0	0	0	0	-	0	-
Cc1ccc(NC(=O)C(=O)NCC2OCCc3ccccc32)cc1 (stereo not given)	0	0	105	0	0	0	102
Cc1cc(Sc2nc(N)ncc2[N+](=O)[O-])ncn1	0	0	105.9	0	0	0	0
C=C(C)COc1ccc(-c2[nH]ncc2Oc2cccc(OC)c2)c(O)c1	0	0	103.0	0	0	0	0
COc1ccc(C(=O)On2c(-c3ccc(Br)cc3)nc3ccccc3c2=O)cc1	0	0	105	0	0	0	0
O=C(COc1cccc(C(F)(F)F)c1)N1CCN(c2ccc(O)cc2)CC1	0	0	0	0	0	0	-
Cc1ccccc1CNc1ccc(C(CC(N)=O)NC(=O)c2ccc(Br)cc2)cc1[N+](=O)[O-] (stereo not given)	0	0	103	0	0	0	0
COc1cccc(N(C(=O)CS(=O)CC(=O)Nc2ccc(F)cc2)C(C(=O)NC2CCCCC2)c2cccs2)c1 (stereo not given)	0	0	99.8	0	0	0	0
CCCc1cc(C(=O)N2CCCC(C(=O)c3cccc4ccccc34)C2)n(C)n1 (stereo not given)	0	0	0	0	0	0	-
c1ccc(-c2csc3ncnc(N4CCOCC4)c23)cc1	0	0	0	0	0	0	-
O=C1C(N2CCOCC2)=C(n2nnc3ccccc32)C(=O)c2ccccc21	0	0	-	0	0	0	94.7
CCOC(=O)Cc1cc(-c2ccc(O)cc2)nc2ccc3ccccc3c12	0	0	100.9	0	-	0	96.2
SMILES	UPR CHOP act	ANO1 activ	CHOP inhibitor	ANO1 block	Lipid droplet	UPR XBP1 act	CHOP inh conf
Cc1ccc(NNC(=S)Nc2ccc(C(C)C)cc2)c(C)c1	0	0	105.5	0	0	0	0
COc1ccc(CCNc2c3ccccc3nc3ccccc23)cc1OC	0	0	0	0	0	0	-
CS(=O)(=O)c1ncc(Cl)c(C(=O)Nc2ccc(N3CCOCC3)cc2)n1	0	0	-	0	0	0	116.9
COc1ccc(C(=O)Nc2ccc(Cl)c(S(=O)(=O)Nc3ccccc3OC)c2)cc1	0	0	0	0	0	0	-
COc1ccccc1/C=N/Nc1cc(C)nc(N2CCOCC2)n1	0	0	0	0	0	0	-
Cc1ccc(NC(=O)CN(C)C(=O)/C=C/c2cccc(F)c2)cc1	0	0	0	0	0	0	-
O=C(N/N=C/C(Br)=C/c1ccccc1)c1cc(-c2ccco2)[nH]n1	0	0	103	0	0	0	0
Cc1ccc(C2(C(F)(F)F)NC(=O)N3C(=C2C#N)Nc2ccccc23)cc1 (stereo not given)	0	0	107	0	0	0	0
CCOC(=O)/C=C/C(=O)OCC(=O)Nc1ccc(OC)c(Cl)c1	0	0	0	0	0	0	-
CCOC(=O)c1c(N)sc(C(O)(C(F)(F)F)C(F)(F)F)c1-c1ccc(Cl)cc1	0	0	97.5	0	0	0	120.8
O=S(=O)(NCC(Nc1ccc(Cl)cc1)c1ccccc1)c1ccccc1 (stereo not given)	0	0	98.6	0	0	0	0
CN(C)S(=O)(=O)Oc1cccc(C(=O)Nc2ccccc2Cl)c1	0	0	0	0	-	0	-
Nc1ccc(-n2c(N)c(C(=O)NCc3ccc4c(c3)OCO4)c3nc4ccccc4nc32)cc1	0	0	-	0	-	0	-
Cn1cnc([N+](=O)[O-])c1S(=O)(=O)c1cccc(Cl)c1	0	0	109.4	0	0	0	110.5
Cc1cc(/C=N/n2cnnc2)c(C)n1-c1ccc(OCc2ccc(Cl)cc2Cl)cc1	0	0	107.6	100	0	0	113.7
Cc1ccc2c(c1)C(=O)N1[C@H]3c4ccccc4OC[C@@H]3[C@H](c3ccccc3)[C@]1(C)C(=O)N2	0	0	-	-	-	0	-
Cc1ccc(S(=O)(=O)NC(CC(C)C)C(=O)N2CCN(C/C=C/c3ccccc3)CC2)cc1 (stereo not given)	0	0	-	-	-	0	-
C#C[C@]1(OC(C)=O)CCC2C3CCC4=CC(=O)CC[C@@H]4C3CC[C@@]21C (stereo not given in full)	0	0	-	0	0	0	-
O=C(NNc1ccc(C2CCCCC2)cc1)C(O)(c1ccccc1)c1cccs1 (stereo not given)	0	0	106.2	0	-	0	0
CC1(c2ccc3ccccc3c2)NC(=O)N(CC(=O)N2CCN(Cc3ccc(C#N)cc3)CC2)C1=O (stereo not given)	0	0	-	-	-	0	-
CCOC(=O)/C=c1\s/c(=C\c2sccc2C)c(=O)n1CC(=O)NCc1ccc(C)cc1	54	-	99	0	0	64	0
COc1ccc(NC(=O)C(=O)NCC2CCCN2S(=O)(=O)c2cc(C)ccc2C)cc1 (stereo not given)	0	0	-	0	-	0	-
COC(=O)/C(=C\c1c(OC)cc(OC)cc1OC)C(=O)c1ccc2c(c1)OCO2	0	0	-	0	-	0	-
CC(C)CNC(=S)N(CCO)Cc1cc2cc3c(cc2[nH]c1=O)OCO3	0	0	-	0	0	0	-
